Active and inactive are the calls of the source. The rule behind the calls is not given here.
Tests used:
[1] = test system: Staphylococcus aureus; test: Effect on DNA replication in Staphylococcus aureus ATCC 25923 assessed as inhibition of [3H]thymidine utilization after 30 mins relative to control; assay type: functional; design: scale not given: the % may be the effect or the level left
Procedure, shortened: (§1)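 Early log-phase cells in Luria Broth labelled with 3 μCi [methyl-3H]thymidine (DNA) or 3 μCi [5-3H]uridine (RNA), with or without drug at twice the MIC; ciprofloxacin (DNA) or rifampicin (RNA) as reference inhibitors, DMSO control. 50 μL samples taken at 5, 10, 20, 30, 45, 60 min into ice-cold 10% TCA; precipitated radioactivity by liquid scintillation, expressed relative to untreated control.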

[2] = test system: Staphylococcus aureus; test: Effect on RNA transcription in Staphylococcus aureus ATCC 25923 assessed as [3H]uridine incorporation after 20 mins relative to control; assay type: functional; procedure, shortened: as §1
[3] = test system: Staphylococcus aureus; test: Growth inhibition against […] Staphylococcus aureus ATCC 25923 after 2 hrs by agar dilution; assay type: functional, organism-based
Procedure, shortened: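 Log-phase overnight culture inoculated at 10^6 cfu/mL into fresh Mueller-Hinton broth and shaken 1 hr at 35°C. Compound in DMSO then added at 1, 5 or 10 times the MIC, with MIC set by agar dilution in Mueller-Hinton II agar read after 24 hr at 37°C. Growth was followed by viable counts from plated dilutions (colonies counted after 24 hr) and OD 630 nm.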

[4] = test system: Staphylococcus aureus; test: Inhibition of cell wall biosynthesis in Staphylococcus aureus assessed as cytoplasmic membrane rupture; assay type: functional, organism-based
Procedure, shortened: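 S. aureus ATCC 25923 lawns on TSA with 6-mm paper discs carrying 20 μg compound or penicillin G. SEM: after 24 h at 37°C, agar at the edge of inhibition zones cut out, glutaraldehyde-osmium fixed, gold/palladium coated, imaged for cell morphology. Light microscopy: after 4–5 h, cells lifted onto coverslips from zones, Gram-stained (safranin counterstain), viewed bright-field.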

[5] = test system: Staphylococcus aureus; test: Effect on fatty acid biosynthesis in Staphylococcus aureus RN4220 assessed as [3H]acetate uptake relative to control; assay type: functional, organism-based
Procedure, shortened: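 Strain RN4220 grown at 37 °C to A600 0.11 (1.3 x 10^7 cfu/mL), split into 5 mL tubes; drug added at 1x or 2x MIC (final DMSO 2%), penicillin G 2xMIC and no-drug controls. After 5 min, 3H-acetate added (4 μCi/mL); 0.8 mL aliquots at 15, 30, 45, 60 min extracted with chloroform/methanol; uptake compared with controls.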

[6] = test system: Escherichia coli; test: Effect on pBR322 fragmentation at 5 to 100 uM after 24 hrs by agarose gel electrophoresis; assay type: functional
Procedure, shortened: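 Supercoiled pBR322 (0.5 μg) in 50 mM sodium phosphate, pH 7.4, treated with 5–100 μM compound (added in DMSO; DMSO-only lane as control), 37°C for 24 h. Aliquots run on 1.2% agarose/TAE gel with ethidium bromide at 80 V/10 cm for 2.5 h, UV visualization of single- and double-strand breakage.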

[7] = test system: Staphylococcus aureus; test: Growth inhibition against methicillin-susceptible Staphylococcus aureus ATCC 25923 after 2 hrs by agar dilution; assay type: functional, organism-based
[8] = test system: Staphylococcus aureus; test: Growth inhibition against penicillin-susceptible Staphylococcus ATCC 25923 aureus after 24 hrs; assay type: functional, organism-based
Procedure, shortened: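 Well-diffusion plate: 10^8 suspension in PBS pH 7.4 swabbed on TSA; 6-mm wells loaded with 20 μg compound (from 1 mg/mL DMSO stock), penicillin G 20 μg as comparator; 37°C, 24 h; growth-inhibition zones read.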

Row | SMILES | Activity [1] [%] | Activity [2] [%] | Activity [3] | Activity [4] | Activity [5] | Activity [6] | Activity [7] | Activity [8]
1 | O=C(O)c1cn(C2CC2)c2cc(N3CCNCC3)c(F)cc2c1=O [CIPROFLOXACIN] | 65 | – | – | – | – | – | – | –
2 | CO[C@H]1/C=C/O[C@@]2(C)Oc3c(C)c(O)c4c(O)c(c(/C=N/N5CCN(C)CC5)c(O)c4c3C2=O)NC(=O)/C(C)=C\C=C\[C@H](C)[C@H](O)[C@@H](C)[C@@H](O)[C@@H](C)[C@H](OC(C)=O)[C@@H]1C [RIFAMPIN] | – | <20 | – | – | – | – | – | –
3 | CO[C@H]1C(=O)N(SC)[C@H]1c1ccccc1Cl | >90 | 80 | Active | inactive | Active | inactive | Active | Active
4 | CC1(C)S[C@@H]2[C@H](NC(=O)Cc3ccccc3)C(=O)N2[C@H]1C(=O)O | – | – | – | Active | – | – | – | inactive

Source: ChEMBL document CHEMBL1147030, “N-thiolated beta-lactams: Studies on the mode of action and identification of a primary cellular target in Staphylococcus aureus” (2007)
